mABHD4 FP: inhibits mouse alpha/beta hydrolase domain 4; purified mABHD4, FP-Rh probe fluorescence polarization; inhibition, % at 8.92 µM; actives 0.54% (n = 370,000);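 active means inhibition exceeding the mean over every tested compound plus 3 SD, cut at about 30% in these data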
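Doses – 8.92 µM, single dose · Material – wild-type mouse ABHD4 protein · Replication – single well per compound (singlicate) · Measure – percent inhibition of probe binding, normalized to plate controls · Schedule – 45 min compound pre-incubation plus 60 min probe step, 25 °C · Detection – fluorescence polarization with parallel and perpendicular emission, 525/598 nm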
TCR CD3 inh: human TCR-CD3 binding inhibition | actives 0.37% (n = 360,000) | TAMRA-labeled TCR probe fluorescence, biochemical | inhibition, % at 9.4 µM | AID 651800; in the data active means inhibition above about 19%;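 further: recombinant mutant TCR 2C K166C tagged with TAMRA read by polarization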
PRMT1 inh: PRMT1 (human) inhibition, primary screen; Q99873; recombinant PRMT1, activity-based probe fluorescence polarization; inhibition, % at 2.79 µM; actives 1.3% (n = 370,000);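 active means inhibition above about 21% made by adding two undisclosed values, limit read from the data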
Target sequence (Q99873 whole entry, looked up): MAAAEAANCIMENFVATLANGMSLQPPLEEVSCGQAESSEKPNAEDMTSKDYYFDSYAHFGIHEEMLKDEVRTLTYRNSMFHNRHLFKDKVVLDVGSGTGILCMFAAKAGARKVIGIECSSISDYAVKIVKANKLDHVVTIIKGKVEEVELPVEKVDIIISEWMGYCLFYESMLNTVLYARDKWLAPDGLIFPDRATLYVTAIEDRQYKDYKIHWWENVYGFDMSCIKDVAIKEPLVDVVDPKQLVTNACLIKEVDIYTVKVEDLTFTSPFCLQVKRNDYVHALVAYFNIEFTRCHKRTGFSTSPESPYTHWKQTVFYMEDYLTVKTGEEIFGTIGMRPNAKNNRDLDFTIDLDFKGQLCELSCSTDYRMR
ATG4B inh: blocks human ATG4B protease cleavage of LC3 substrate; ATG4B cleavage of LC3-PLA2, NBD-HPC fluorescence, 1 h; inhibition, % at 8.33 µM; AID 504462; actives 0.51% (n = 340,000); Q9Y4P1; in the data active means inhibition above about 40%
SIAE inh: human SIAE inhibition, primary screen. Q9HAT2. SIAE FP-Rh probe binding, fluorescence polarization. inhibition, % at 9.66 µM. actives 0.69% (n = 370,000);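 active means inhibition above a cutoff: mean of compounds within the control limits plus 3 SD of those, cut at about 17% in these data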
HTRA1 inh: HTRA1 (human) protease inhibition; actives 0.5% (n = 340,000); Q92743; inhibition, % at 5.96 µM; AID 504803; recombinant HTRA1, FP-rhodamine activity-based probe, fluorescence polarization; in the data active means inhibition above about 36%
PRMT1 confirm: PRMT1 (human) inhibition, FP confirmation; AID 687036; recombinant His-PRMT1, activity-based probe fluorescence polarization; actives 42% (n = 3,300); shares compounds with PRMT1 inh; inhibition, % at 2.79 µM;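 active means mean inhibition across replicates above the hit cutoff derived for the earlier primary screen, cut at about 22% in these data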
Hits are given with their value; – = inactive; · = no result given. Shown are actives, neighbours in structure and some others; about 2.9% of the full set was active somewhere.

SMILES	mABHD4 FP	TCR CD3 inh	PRMT1 inh	ATG4B inh	SIAE inh	HTRA1 inh	PRMT1 confirm
CCOC(=O)C1=C(C)N=c2s/c(=C/c3cccc([N+](=O)[O-])c3O)c(=O)n2C1c1cc(OC)c(OC)c(OC)c1 (configuration not stated)	–	–	44	–	–	–	40
C[C@H]1C=C(C(=O)NCc2nc3ccccc3[nH]2)O[C@@H](OCCCCO)C1	–	–	41.4	–	–	–	–
CCOC(=O)CC(=O)CSc1nccc(-c2cccnc2)n1	–	–	38	–	–	–	–
COC(=O)[C@]12C[C@H](CC(=O)N3CCCC3)C(=O)N(Cc3cccc4ccccc34)C1=C[C@H](COCc1ccccc1)O[C@@H]2C	–	·	–	·	–	·	·
N#Cc1ccc(Oc2cccc3cccnc23)c([N+](=O)[O-])c1	–	–	26.5	–	–	–	–
COc1ccccc1NS(=O)(=O)c1cc(NC(=S)NCCN2CCOCC2)ccc1N1CCOCC1	–	–	35.6	–	–	–	57.2
O=C(NCC1COc2ccccc2O1)c1ccc(NC(=O)c2c(Cl)cccc2Cl)cc1 (configuration not stated)	–	·	–	·	–	·	·
CC(=O)Nc1c(O)c2ccccc2[nH]c1=O	–	–	36	–	–	–	–
COC(=O)c1cccc(N2C(=O)C[C@](Sc3ccc(OC)cc3)(C(=O)N3CCOCC3)[C@H]2c2ccc(OC)cc2)c1	–	·	–	·	–	·	·
Cc1ccc(-c2cc(-c3ccc(C)cc3O)[nH]n2)cc1	–	–	–	–	–	–	·
COc1ccc(OC)c(NC(=O)CSc2sc3c(O)cc(=O)[nH]c3c2C#N)c1	–	–	25.6	–	–	–	–
CCC(C)(C)C(=O)Nc1ncc(S(=O)(=O)c2ccc([N+](=O)[O-])cc2)s1	–	–	–	–	–	–	·
C#CCN1C(=O)[C@@](O)(c2cccn2C)c2cc(F)ccc21	–	·	–	·	–	·	·
O=c1ccnc(SCn2nnc3ccccc3c2=O)[nH]1	–	–	44	–	–	–	–
CCCC[C@H]1C2CC(OC(=O)Nc3ccc(C)cc3)C(C2)[C@H]2CCCCN21 (some centres not stated)	–	·	–	·	–	·	·
O=[N+]([O-])c1ccc(Oc2cccc3cccnc23)c([N+](=O)[O-])c1	–	–	–	–	–	–	·
Nc1nc(=S)c2[nH]c(=S)[nH]c2[nH]1	–	–	–	–	–	–	·
Cc1ccccc1CN1CCCCC(NC(=O)C2CCC2)C1=O (configuration not stated)	–	·	–	·	–	·	·
c1ccc(Nc2ccccn2)cc1	–	–	–	–	–	–	·
Cc1ccc(CN2CCCCC(NC(=O)c3cccc([N+](=O)[O-])c3)C2=O)cc1 (configuration not stated)	–	·	–	·	–	·	·
CN1C(=O)c2cc(NC(=O)C3CC3)ccc2OC[C@H]2O[C@@H](CC(=O)NC3CCC3)CC[C@@H]21	–	·	–	·	–	·	·
COc1ccc(C(=O)/C=C/C(=O)N(CC(=O)NC2CCCCC2)CC2CCCO2)c(O)c1 (configuration not stated)	–	–	33.9	–	–	–	41.5
N#Cc1cccc(NC(=O)OCCN2C(=O)CCC23CCC(c2ccccc2)CC3)c1 (configuration not stated)	–	·	–	·	–	·	·
CC1Cc2nc(SCC(=O)c3ccccc3)n(Cc3ccccc3)c(=O)c2S1 (configuration not stated)	–	–	–	–	–	–	·
O=C(CSc1nnc2ccccn12)NC(=O)NC1CCCC1	–	–	–	–	–	–	·
SMILES	mABHD4 FP	TCR CD3 inh	PRMT1 inh	ATG4B inh	SIAE inh	HTRA1 inh	PRMT1 confirm
O=C(O)c1ccc(/C=C2\SC(=S)N(NC(=O)c3ccccc3[N+](=O)[O-])C2=O)cc1	–	–	28.9	–	–	–	–
CCN1/C(=C\C(=S)Nc2ccccc2)Sc2ccccc21	–	–	71	–	–	–	–
CCOc1ccc2[nH]c(=O)c(C(c3nnnn3Cc3ccco3)N3CCN(C)CC3)cc2c1 (configuration not stated)	–	–	–	–	–	–	·
Cc1ccc(-n2sc3ccccc3c2=O)cc1S(=O)(=O)N1CCCCC1	–	–	101	–	–	–	84
COC(=O)[C@H](C)N(Cc1cn(Cc2ccccc2)nn1)S(=O)(=O)c1ccccc1Br	–	·	–	·	–	·	·
O=C(Nc1ccc(C(=O)O)cc1)/C(=C\c1ccco1)NC(=O)c1ccc(Br)cc1	–	–	34.5	·	–	–	–
COc1ccc(Oc2coc3cc(OC(=O)N4CCOCC4)ccc3c2=O)cc1	–	–	–	–	–	–	·
